{"source": "ChEMBL document CHEMBL1139403", "about": "“Syntheses and anti-depressant activity of 5-amino-1, 3, 4-thiadiazole-2-thiol imines and thiobenzyl derivatives” (2008)", "key": {"Mus musculus [1]": {"test_system": "Mus musculus", "test": "Antidepressant activity in albino mouse assessed as decrease in immobility time at 10 mg/kg, ip after 60 mins by forced-swimming test relative to untreated control", "assay_type": "functional", "design": "scale not given: the % may be the effect or the level left", "settings": "route intraperitoneal", "outline": "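Albino mice given 10 mg/kg ip; forced swim in a vertical Plexiglas cylinder of water at 25 °C for 15 min, immobility plateauing after 5–6 min; % immobility calculated; mice dried in a heated enclosure (32 °C) afterwards.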"}, "Mus musculus [2]": {"test_system": "Mus musculus", "test": "Neurotoxicity in albino mouse assessed as animal in lateral position at 10 mg/kg, ip administered 1 hr prior to ethanol challenge measured after 30 mins", "assay_type": "functional", "settings": "route intraperitoneal"}}, "data": [{"smiles": "COc1ccc(/C=C/C(=N\\c2nnc(SCc3ccccc3)s2)c2ccc(Cl)cc2)cc1", "values": [{"measurement": "Activity", "setting": "Mus musculus [1]", "result": 77.99, "unit": "%"}, {"measurement": "Activity", "setting": "Mus musculus [2]", "result": "<50", "unit": "%"}]}, {"smiles": "Clc1ccc(/C=C/C(=N\\c2nnc(SCc3ccccc3)s2)c2ccc(Cl)cc2)cc1", "values": [{"measurement": "Activity", "setting": "Mus musculus [2]", "result": "<50", "unit": "%"}]}, {"smiles": "COc1ccc(/C=C/C(=N\\c2nnc(SCc3ccc(Cl)cc3)s2)c2ccc(Cl)cc2)cc1", "values": [{"measurement": "Activity", "setting": "Mus musculus [1]", "result": 84.23, "unit": "%"}, {"measurement": "Activity", "setting": "Mus musculus [2]", "result": "<50", "unit": "%"}]}, {"smiles": "Clc1ccc(/C=C/C(=N\\c2nnc(SCc3ccc(Cl)cc3)s2)c2ccc(Cl)cc2)cc1", "values": [{"measurement": "Activity", "setting": "Mus musculus [1]", "result": 87.57, "unit": "%"}, {"measurement": "Activity", "setting": "Mus musculus [2]", "result": "<50", "unit": "%"}]}, {"smiles": "CN(C)CCCN1c2ccccc2CCc2ccccc21", "note": "[IMIPRAMINE]", "values": [{"measurement": "Activity", "setting": "Mus musculus [1]", "result": 82, "unit": "%"}, {"measurement": "Activity", "setting": "Mus musculus [2]", "result": "<50", "unit": "%"}]}]}
